Each block holds one molecule with its values, some of them ahead of it. The source made the active and inactive calls. No cut-off for these calls is given here.
How the values were obtained:
[1] = Drug level in cynomolgus monkey whole blood treated with UBS109 at 1 uM after 2 hrs by LC/MS-MS analysis; assay type: ADME, tissue-based, Macaca fascicularis
Blood [2] = assay: Drug level in human whole blood treated with UBS109 at 1 uM after 2 hrs by LC/MS-MS analysis; assay type: ADME, tissue-based
Liver = assay: Drug level in human liver S9 fraction treated with UBS109 at 1 uM using 1% DMSO measured after 1 hr by LC/MS-MS analysis in absence of NADPH; assay type: ADME; conditions: s9, 1 h
How it was run: (§1)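 Compound was incubated in pooled liver S9 fractions (mouse, cynomolgus monkey, human), mostly with NADPH and in 1% DMSO. Human S9 was also run without NADPH, and at 0.2% DMSO. Parent loss and metabolite formation were followed over time by LC–MS/MS, and half-life was derived from parent depletion.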

[3] = Drug level in human liver S9 fraction treated with UBS109 at 1 uM using 1% DMSO measured at 60 mins by LC/MS-MS analysis in presence of NADPH; assay type: ADME, subcellular; conditions: s9, 1 h; how it was run: as §1
[4] = Growth inhibition of human TU212 cells after 48 hrs by neutral red dye uptake assay; assay type: functional; conditions: TU212, 48 h
How it was run: (§2)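 TU212 (head and neck SCC) and MDA-MB-231 (breast adenocarcinoma) cells were exposed to compounds at 5 and 10 μM with DMSO below 0.1%. Viability was read by neutral red uptake. Error bars are standard error of the mean, and significance was tested by two-tailed t test.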

[5] = Drug level in CD1 mouse liver S9 fraction treated with UBS109 at 1 uM using 1% DMSO measured after 60 mins by LC/MS-MS analysis in presence of NADPH; assay type: ADME, subcellular; conditions: s9, 1 h; how it was run: as §1
MDA-MB-231 = assay: Growth inhibition of human MDA-MB-231 cells after 48 hrs by neutral red dye-based assay; assay type: functional; conditions: MDA-MB-231, 48 h; how it was run: as §2
[6] = Drug level in Beagle dog whole blood treated with UBS109 at 1 uM after 2 hrs by LC/MS-MS analysis; assay type: ADME, tissue-based, Canis lupus familiaris
[7] = Elimination half life in mouse; assay type: ADME, organism-based; conditions: in vivo, read-out: beta t1/2 (converted)
[8] = Drug metabolism in human liver S9 fraction assessed as (E)-1-methyl-3-(2-pyridinylmethyl)-5-(2-pyridinylmethylidene)-4-piperidone formation at 1 uM using 1% DMSO measured after 1 hr by LC/MS-MS analysis in absence of NADPH; assay type: ADME; conditions: s9, 1 h; how it was run: as §1
[9] = Half life in human liver S9 fraction at 2 uM in absence of NADPH
TU212 = assay: Cytotoxicity against human TU212 cells assessed as cell viability at 5 to 10 uM after 48 hrs by neutral red dye uptake assay; assay type: functional, cell-based; how it was run: as §2
[10] = Drug metabolism in human liver S9 fraction assessed as (E)-1-methyl-3,5-bis(2-pyridinylmethylidene)-4-hydroxypiperidine formation at 1 uM using 1% DMSO measured after 1 hr by LC/MS-MS analysis in absence of NADPH; assay type: ADME; conditions: s9, 1 h; how it was run: as §1
[11] = Metabolic stability in human liver S9 fraction assessed as remaining compound level at 2 uM using 0.2% DMSO measured after 1 hr by LC/MS-MS analysis in absence of NADPH; assay type: ADME; conditions: read-out: Stability; how it was run: as §1
[12] = Half life in cynomolgus monkey liver S9 fraction at 1 uM using 1% DMSO; assay type: ADME, subcellular, Macaca fascicularis; how it was run: as §1
[13] = Plasma protein binding in mouse; assay type: ADME, organism-based; conditions: read-out: PPB (converted)
[14] = Half life in human liver S9 fraction at 2 uM using 0.2% DMSO in presence of NADPH; assay type: ADME, subcellular; how it was run: as §1
[15] = Drug metabolism in Beagle dog whole blood assessed as (E)-1-methyl-3-(2-pyridinylmethyl)-5-(2-pyridinylmethylidene)-4-piperidone formation at 1 uM after 2 hrs by LC/MS-MS analysis; assay type: ADME, tissue-based, Canis lupus familiaris
[16] = Drug metabolism in human liver S9 fraction assessed as (E)-1-methyl-3-(2-pyridinylmethyl)-5-(2-pyridinylmethylidene)-4-piperidone formation at 1 uM using 1% DMSO measured at 60 mins by LC/MS-MS analysis in presence of NADPH; assay type: ADME, subcellular; conditions: s9, 1 h; how it was run: as §1
[17] = Metabolic stability in human liver S9 fraction assessed as remaining compound level at 2 uM using 0.2% DMSO measured after 1 hr by LC/MS-MS analysis in presence of NADPH; assay type: ADME, subcellular; conditions: read-out: Stability; how it was run: as §1
[18] = Drug metabolism in CD1 mouse liver S9 fraction assessed as (E)-1-methyl-3-(2-pyridinylmethyl)-5-(2-pyridinylmethylidene)-4-piperidone formation at 1 uM using 1% DMSO measured at 60 mins by LC/MS-MS analysis in presence of NADPH; assay type: ADME, subcellular; conditions: s9, 1 h; how it was run: as §1
[19] = Drug metabolism in Sprague-Dawley rat liver S9 fraction at 1 uM using 1% DMSO measured after 60 mins by LC/MS-MS analysis in presence of NADPH; assay type: ADME, subcellular; conditions: s9, 1 h
[20] = Drug metabolism in cynomolgus monkey whole blood assessed as (E)-1-methyl-3-(2-pyridinylmethyl)-5-(2-pyridinylmethylidene)-4-piperidone formation at 1 uM after 2 hrs by LC/MS-MS analysis; assay type: ADME, tissue-based, Macaca fascicularis
Blood [21] = assay: Drug metabolism in human whole blood assessed as (E)-1-methyl-3-(2-pyridinylmethyl)-5-(2-pyridinylmethylidene)-4-piperidone formation at 1 uM after 2 hrs by LC/MS-MS analysis; assay type: ADME, tissue-based
[22] = Half life in CD1 mouse liver S9 fraction at 1 uM using 1% DMSO; assay type: ADME, subcellular; how it was run: as §1
[23] = Drug metabolism in human liver S9 fraction assessed as (E)-1-methyl-3,5-bis(2-pyridinylmethylidene)-4-hydroxypiperidine formation at 1 uM using 1% DMSO measured at 60 mins by LC/MS-MS analysis in presence of NADPH; assay type: ADME, subcellular; conditions: s9, 1 h; how it was run: as §1
[24] = Elimination half life in ND4 Swiss Webster mouse at 12.5 to 25 mg/kg, ip; assay type: ADME, organism-based; parameters: dose 12.5-25 mg/kg, route intraperitoneal; conditions: in vivo, read-out: beta t1/2

Compound: CN1C/C(=C\c2ccccn2)C(=O)C(Cc2ccccn2)C1 (configuration not stated)
Drug metabolism [1]: metabolite_detected
Drug metabolism (Blood [2]): metabolite_detected
Drug metabolism (Liver): metabolite_detected
Drug metabolism [3]: metabolite_detected
GI50 [4]: > 10 µM
Drug metabolism [5]: metabolite_detected
GI50 (MDA-MB-231): > 5 µM
Drug metabolism [6]: metabolite_detected

Compound: O=C1/C(=C/c2ccccc2F)CNC/C1=C\c1ccccc1F
half-life [7]: 60 min

The next lines start with results.

Drug metabolism [8]: metabolite_detected
half-life at 2 µM [9]: 18 min
Drug metabolism [10]: metabolite_detected
remaining at 1 h, 2 µM [11]: 27.6%
half-life [7]: 240 min
half-life at 1 µM [12]: 8 min
fraction unbound [13]: 0.06
half-life at 2 µM [14]: 9 min
Drug metabolism [15]: metabolite_detected
Drug metabolism [16]: metabolite_detected
remaining at 1 h, 2 µM [17]: 4.1%
Drug metabolism [18]: metabolite_detected
Drug metabolism [19]: metabolite_detected
Drug metabolism [20]: metabolite_detected
Drug metabolism (Blood [21]): metabolite_detected
half-life at 1 µM [22]: 38 min
Drug metabolism [23]: metabolite_detected
Compound: CN1C/C(=C\c2ccccn2)C(=O)/C(=C/c2ccccn2)C1
Activity (TU212): Active

half-life [24]: ≤ 1 min
Compound: O=C1/C(=C/c2ccccn2)CNC/C1=C\c1ccccn1

Drug metabolism (Liver): metabolite_detected
Drug metabolism [3]: metabolite_detected
GI50 (MDA-MB-231): > 10 µM
Compound: CN1C/C(=C\c2ccccn2)C(O)/C(=C/c2ccccn2)C1 (configuration not stated)
GI50 [4]: > 10 µM

— ChEMBL document CHEMBL3259610, “Liver S9 Fraction-Derived Metabolites of Curcumin Analogue UBS109” (ACS Med Chem Lett, 2014)
